Key:
[1] = biological target: T1, Prothrombin (Homo sapiens, UniProt P00734); experiment: Percentage inhibition against of human thrombin at dose of 10 X E-6 M
[2] = biological target: T2, Serine protease 1 (Homo sapiens, UniProt P07477); experiment: Percentage inhibition against human trypsin at dose of 10 X E-5 M
[3] = biological target: T1, Prothrombin; experiment: In vitro inhibition of human thrombin.
[4] = biological target: T2, Serine protease 1; experiment: In vitro inhibition of human trypsin.
Summary of the method: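 Human pancreatic trypsin, chromogenic substrate S2222, 50 mM HEPES/150 mM NaCl pH 8.0. Kinetic assay over 15 min after starting with substrate at four concentrations. Ki taken from 1/V versus 1/S plot.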

[5] = Plasma clearance in Male Sprague-Dawley rats after intravenous administration at a dose of 10 mg/kg; type: ADME, organism-based; design: dose 10 mg/kg, route intravenous; details: rat
Summary of the method: (§1)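 PK: male Sprague–Dawley rats (n = 3 per sampling time) given saline solution as rapid iv bolus via caudal vein; Beagle dogs (n = 2) given constant-rate iv infusion over 15 min via saphenous vein. Plasma collected into lithium heparin; drug measured by LCMS with internal standard after solid-phase extraction at pH 6.0. Parameters derived by computational PK analysis.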

[6] = Oral bioavailability in Beagle dogs after Per oral administration at dose of 50(mg/kg); type: ADME, organism-based, Canis lupus familiaris; details: dog, in vivo, 10 mg/kg, in the assay text read “10(mg/kg)” for “50(mg/kg)”
Summary of the method: (§2)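 Oral bioavailability: compound in water given by gavage to male Sprague–Dawley rats (n = 3 per sampling time) and Beagle dogs (n = 2). Plasma collected into lithium heparin (dog saphenous cannula, conscious; rat vena cava under halothane). Drug quantified by LCMS, compared with iv saline dosing; parameters from computational PK analysis.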

[7] = Alpha-elimination half-life in Male Sprague-Dawley rats after intravenous administration at a dose of 10 mg/kg; type: ADME, organism-based; design: dose 10 mg/kg, route intravenous; details: rat, in vivo; summary of the method: as §1
[8] = Beta-elimination half-life in Male Sprague-Dawley rats after intravenous administration at a dose of 10 mg/kg; type: ADME, organism-based; design: dose 10 mg/kg, route intravenous; details: rat, in vivo; summary of the method: as §1
[9] = Oral bioavailability in rat (Sprague-Dawley) (male) (dose 50 mg/kg p.o.); type: ADME, organism-based; details: in vivo; summary of the method: as §2
[10] = Volume of distribution in Male Sprague-Dawley rats after intravenous administration at a dose of 10 mg/kg; type: ADME, organism-based; design: dose 10 mg/kg, route intravenous; details: rat, in vivo, read-out: Volume; summary of the method: as §1
[11] = biological target: T3, Coagulation factor VII (Homo sapiens) (UniProt P08709); experiment: Percentage inhibition of Coagulation factor VIIa (FVIIa) at a concentration of 10 X E-4 M from human plasma; type: cell-free
T3 sequence (whole entry): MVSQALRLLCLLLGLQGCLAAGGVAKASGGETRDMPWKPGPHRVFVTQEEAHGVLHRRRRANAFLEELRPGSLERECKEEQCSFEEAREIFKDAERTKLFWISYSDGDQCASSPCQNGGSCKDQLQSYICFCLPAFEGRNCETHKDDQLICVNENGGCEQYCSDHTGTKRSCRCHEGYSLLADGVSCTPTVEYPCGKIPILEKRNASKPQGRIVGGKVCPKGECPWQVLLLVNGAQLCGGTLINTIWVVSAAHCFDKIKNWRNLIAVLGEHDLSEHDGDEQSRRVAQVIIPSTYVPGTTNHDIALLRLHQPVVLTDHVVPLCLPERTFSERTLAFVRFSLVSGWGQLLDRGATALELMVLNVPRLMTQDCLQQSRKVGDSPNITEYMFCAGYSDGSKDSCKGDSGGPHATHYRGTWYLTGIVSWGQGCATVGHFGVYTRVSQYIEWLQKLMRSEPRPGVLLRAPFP
Summary of the method: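 Human plasma FVIIa, 0.06 μg/mL final, plus recombinant tissue factor at 0.12 μg/mL final; substrate N-methylsulfonyl-D-Phe-Pro-Arg-pNA. Buffer 50 mM TRIS/100 mM NaCl pH 7.5. Compound preincubated with enzyme 15 min at room temperature, then substrate added; 30 min at 30 °C; OD 405 nm; percentage inhibition from triplicates.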

[12] = biological target: Coagulation factor X (Bos taurus, UniProt P00743); experiment: Inhibitory effect on Coagulation factor Xa (FXa) from bovine plasma; type: cell-free
Summary of the method: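 Bovine plasma FXa, 0.02 U/mL final, with S2222 at 0.2 mM final, in 50 mM HEPES/150 mM NaCl pH 7.5. Aqueous compound dilutions preincubated with enzyme 15 min at room temperature, then substrate added; OD 405 nm read after 30 min at 30 °C. IC50 from triplicate eight-concentration curves; Ki via Cheng–Prusoff using substrate Km.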

[13] = Plasma clearance in Beagle dogs after intravenous administration at a dose of 1 mg/kg; details: dog
[14] = Volume of distribution in Beagle dogs after intravenous administration at a dose of 1 mg/kg; details: dog, in vivo
[15] = Beta-elimination half-life in Beagle dogs after intravenous administration at a dose of 1 mg/kg; details: dog, in vivo
[16] = Alpha-elimination half-life in Beagle dogs after intravenous administration at a dose of 1 mg/kg; details: dog, in vivo
[17] = biological target: T1, Prothrombin; experiment: Percentage inhibition against human thrombin at dose of 10 X E-6 M
[18] = biological target: T2, Serine protease 1; experiment: Percentage inhibition effect human trypsin at dose of 10 X E-4 M
[19] = biological target: T1, Prothrombin; experiment: Percentage inhibition effect of human thrombin at dose of 10 X E-6 M
[20] = Oral bioavailability in Beagle dogs after Per oral administration at dose of 2(mg/kg); type: ADME, organism-based, Canis lupus familiaris; details: dog, in vivo; summary of the method: as §2
[21] = Plasma clearance in Beagle dogs after intravenous administration at a dose of 1 mg/kg; type: ADME, organism-based, Canis lupus familiaris; design: dose 1 mg/kg, route intravenous; details: dog; summary of the method: as §1
[22] = Volume of distribution in Beagle dogs after intravenous administration at a dose of 1 mg/kg; type: ADME, organism-based, Canis lupus familiaris; design: dose 1 mg/kg, route intravenous; details: dog, in vivo, read-out: Volume; summary of the method: as §1
[23] = Beta-elimination half-life in Beagle dogs after intravenous administration at a dose of 1 mg/kg; type: ADME, organism-based, Canis lupus familiaris; design: dose 1 mg/kg, route intravenous; details: dog, in vivo; summary of the method: as §1
[24] = biological target: T2, Serine protease 1; experiment: Percentage inhibition against human trypsin at dose of 10 X E-4 M

T2 sequence (P07477 whole entry): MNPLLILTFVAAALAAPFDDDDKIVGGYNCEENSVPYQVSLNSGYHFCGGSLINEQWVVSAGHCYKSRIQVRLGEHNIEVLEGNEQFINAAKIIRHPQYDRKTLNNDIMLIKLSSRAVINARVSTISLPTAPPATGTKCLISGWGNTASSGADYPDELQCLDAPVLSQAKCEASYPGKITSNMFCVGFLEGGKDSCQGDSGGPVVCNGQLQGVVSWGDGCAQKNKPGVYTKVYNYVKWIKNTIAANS
Chain of Coagulation factor X (P00743 41-180 limits assumed): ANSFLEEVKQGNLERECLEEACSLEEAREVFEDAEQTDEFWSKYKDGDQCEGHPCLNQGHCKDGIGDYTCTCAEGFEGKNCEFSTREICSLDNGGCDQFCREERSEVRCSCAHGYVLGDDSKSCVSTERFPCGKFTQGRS
Chain of Coagulation factor X (P00743 234-492 limits assumed): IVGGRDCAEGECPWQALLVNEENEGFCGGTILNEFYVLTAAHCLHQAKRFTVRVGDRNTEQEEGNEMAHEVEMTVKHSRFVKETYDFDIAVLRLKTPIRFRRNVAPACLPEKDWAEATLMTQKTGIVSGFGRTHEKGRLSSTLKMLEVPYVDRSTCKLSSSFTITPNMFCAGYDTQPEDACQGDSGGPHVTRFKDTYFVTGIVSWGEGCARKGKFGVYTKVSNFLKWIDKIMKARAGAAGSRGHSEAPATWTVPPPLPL

In the case of `N=C(N)N1CCC(OCCC2CCCCN2C(=O)[C@H](CC(=O)O)NC2CCOCC2)CC1` (stereo partly specified), the inhibition [1] is reported as 42% and the inhibition [2] is reported as 23%.
`N=C(N)N1CCC(OCC[C@@H]2CCCCN2C(=O)[C@H](CC(=O)O)NC2CCCCCC2)CC1` gave a Ki [3] of 1.1 nM and a Ki [4] of 700 nM.
Work on `N=C(N)N1CCC(OCCC2CCCCN2C(=O)[C@H](CC(=O)O)NC2CCCCC2)CC1` (stereo partly specified) yielded a Ki [3] of 7.1 nM and a Ki [4] of 2900 nM.
Molecule `CN(C1CCCCC1)[C@@H](CC(=O)O)C(=O)N1CCCC[C@H]1CCOC1CCN(C(=N)N)CC1` has a clearance [5] of 21.2 mL/min/kg, a bioavailability [6] of 9% and a half-life [7] of 7.2 min. For the same molecule, the half-life [8] was 48 min, the bioavailability [9] was 2% and the Vd [10] was 0.31 L/kg. It also gave an inhibition [11] of 38.7%, a Ki [12] of 4970 nM and a Ki [3] of 2.17 nM. The Ki [4] was 1930 nM, the clearance [13] was 6.4 mL/min/kg and the Vd [14] was 0.53 L/kg. For the same molecule, the half-life [15] was 60 min and the half-life [16] was 9.6 min.
With `CN(C1CCCCC1)[C@@H](CCC(=O)O)C(=O)N1CCCC[C@H]1CCOC1CCN(C(=N)N)CC1` the Ki [3] was 1.8 nM and the Ki [4] was 550 nM.
For `N=C(N)N1CCC(OCCC2CCCCN2C(=O)[C@@H](CC2CCCCC2)NCC(=O)O)CC1` (stereo partly specified), the Ki [3] was 0.96 nM and the Ki [4] was 370 nM.
For `N=C(N)N1CCC(OCCC2CCCCN2C(=O)[C@H](CC(=O)O)NC2CCCC2)CC1` (stereo partly specified), the Ki [3] was 32 nM and the Ki [4] was 5000 nM.
Work on `CCS(=O)(=O)N[C@H](Cc1ccccc1)C(=O)N1CCC[C@H]1C(=O)NCC1CCN(C(=N)N)CC1` yielded a Ki [3] of 15 nM.
`N=C(N)N1CCC(OCC[C@@H]2CCCCN2C(=O)[C@H](CC(=O)O)NCc2ccccc2)CC1` showed an inhibition [17] of 24% and a Ki [4] of 9200 nM.
With `CN1CCC(N[C@@H](CC(=O)O)C(=O)N2CCCC[C@H]2CCOC2CCN(C(=N)N)CC2)CC1` the Ki [3] was 90 nM and the Ki [4] was 4800 nM.
`CN(C1CCCCCC1)[C@@H](CC(=O)O)C(=O)N1CCCC[C@H]1CCOC1CCN(C(=N)N)CC1` showed a Ki [3] of 0.53 nM and a Ki [4] of 810 nM.
Work on `CCC(CC)N[C@@H](CC(=O)O)C(=O)N1CCCC[C@H]1CCOC1CCN(C(=N)N)CC1` yielded a Ki [3] of 9.8 nM and a Ki [4] of 1400 nM.
In the case of `N=C(N)N1CCC(OCCC2CCCCN2C(=O)[C@H](CC(=O)O)NC2CCCCCCC2)CC1` (stereo partly specified), the Ki [3] is reported as 1.3 nM and the Ki [4] is reported as 720 nM.
In the case of `CN(C)CCN(C1CCCCC1)[C@@H](CC(=O)O)C(=O)N1CCCCC1CCOC1CCN(C(=N)N)CC1` (stereo partly specified), the inhibition [18] is reported as 0% and the inhibition [19] is reported as 0%.
In the case of `N=C(N)N1CCC(OCCC2CCCCN2C(=O)[C@@H](Cc2ccccc2)NCC(=O)O)CC1` (stereo partly specified), the Ki [3] is reported as 370 nM and the Ki [4] is reported as 7900 nM.
Molecule `N=C(N)N1CCC(OCCC2CCCCN2C(=O)[C@H](CC(=O)O)NCC2CCCCC2)CC1` (stereo partly specified) has a Ki [3] of 16 nM and a Ki [4] of 1600 nM.
`N=C(N)c1ccc(OCC[C@@H]2CCCCN2C(=O)[C@@H](CC2CCCCC2)NCC(=O)O)cc1` showed a Ki [3] of 0.37 nM and a Ki [4] of 89 nM.
`CC1=CCN(C(=O)[C@H](Cc2cccc(C(=N)N)c2)NS(=O)(=O)c2ccc3c(c2)CCN(C)CC3)[C@@H](C(=O)O)C1` showed a clearance [5] of 11 mL/min/kg, a half-life [8] of 48 min and a bioavailability [9] of 16%. The Vd [10] was 0.6 L/kg, the bioavailability [20] was 37% and the clearance [21] was 6.9 mL/min/kg. The Vd [22] was 0.53 L/kg and the half-life [23] was 54 min.
`CN(C1CCC=CCC1)[C@@H](CC(=O)O)C(=O)N1CCCC[C@H]1CCOC1CCN(C(=N)N)CC1` gave a Ki [3] of 0.8 nM and a Ki [4] of 1100 nM.
Molecule `CCN(C1CCCCC1)[C@@H](CC(=O)O)C(=O)N1CCCCC1CCOC1CCN(C(=N)N)CC1` (stereo partly specified) has a Ki [3] of 16 nM and a Ki [4] of 5000 nM.
Work on `N=C(N)c1ccc(OCC[C@H]2CCCCN2C(=O)[C@@H](CC2CCCCC2)NCC(=O)O)cc1` yielded a Ki [3] of 120 nM and a Ki [4] of 7300 nM.
`CN(C1CCCOC1)[C@@H](CC(=O)O)C(=O)N1CCCC[C@H]1CCOC1CCN(C(=N)N)CC1` (stereo partly specified) showed an inhibition [1] of 16% and an inhibition [24] of 48%.

Source: ChEMBL document CHEMBL1135990, “Design of selective thrombin inhibitors based on the (R)-Phe-Pro-Arg sequence” (J Med Chem, 2002)
